In ChEMBL document CHEMBL4725486, “Effects of C-Terminal B-Chain Modifications in a Relaxin 3 Agonist Analogue” (ACS Med Chem Lett, 2020):

Columns and labels:
[1] = target: T1, Relaxin-3 receptor 1 (Homo sapiens, UniProt Q9NSD7); assay: Displacement of Eu-labeled H3B1-22R from RXFP3 (unknown origin) stably expressed in CHO-K1 cells by competition binding assay; assay type: cell-based
T1 sequence (Q9NSD7 whole entry): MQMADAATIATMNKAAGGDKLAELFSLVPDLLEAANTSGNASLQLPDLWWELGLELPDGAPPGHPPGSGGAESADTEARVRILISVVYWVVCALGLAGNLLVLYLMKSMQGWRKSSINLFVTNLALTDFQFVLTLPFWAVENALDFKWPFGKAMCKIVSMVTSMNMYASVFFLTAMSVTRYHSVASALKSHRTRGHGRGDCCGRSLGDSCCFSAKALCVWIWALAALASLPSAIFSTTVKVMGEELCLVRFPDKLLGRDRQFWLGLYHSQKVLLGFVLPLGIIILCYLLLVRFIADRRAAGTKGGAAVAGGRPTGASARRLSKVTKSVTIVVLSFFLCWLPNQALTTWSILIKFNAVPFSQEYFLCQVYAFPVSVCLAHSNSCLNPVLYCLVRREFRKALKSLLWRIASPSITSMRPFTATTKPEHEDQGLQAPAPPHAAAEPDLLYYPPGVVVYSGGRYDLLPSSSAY
Method in brief: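 Competition binding used europium-labeled H3 B1-22R as the labeled ligand on CHO-RXFP3 cells, with peptides as competitors. pKi values were pooled from 3–4 independent experiments.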

[2] = target: T1, Relaxin-3 receptor 1; assay: Agonist activity at RXFP3 (unknown origin) stably expressed in CHO-K1 cells co-transfected with pCRE assessed as inhibition of forskolin-induced cAMP accumulation measured after 6 hrs by beta-galactosidase reporter gene assay; assay type: functional, cell-based
Method in brief: (§1)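 Cells were CHO lines expressing RXFP3 or RXFP4, which couple to Gi/o. Agonist action was read as inhibition of forskolin-stimulated cAMP in a reporter gene assay after 6 h stimulation. pEC50 values were pooled from 3–4 independent experiments.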

[3] = target: Relaxin-3 receptor 2 (Homo sapiens, UniProt Q8TDU9); assay: Agonist activity at RXFP4 (unknown origin) stably expressed in CHO cells co-transfected with pCRE assessed as inhibition of forskolin-induced cAMP accumulation measured after 6 hrs by beta-galactosidase reporter gene assay; assay type: functional, cell-based; method in brief: as §1
Sequence of Relaxin-3 receptor 2 (Q8TDU9 whole entry): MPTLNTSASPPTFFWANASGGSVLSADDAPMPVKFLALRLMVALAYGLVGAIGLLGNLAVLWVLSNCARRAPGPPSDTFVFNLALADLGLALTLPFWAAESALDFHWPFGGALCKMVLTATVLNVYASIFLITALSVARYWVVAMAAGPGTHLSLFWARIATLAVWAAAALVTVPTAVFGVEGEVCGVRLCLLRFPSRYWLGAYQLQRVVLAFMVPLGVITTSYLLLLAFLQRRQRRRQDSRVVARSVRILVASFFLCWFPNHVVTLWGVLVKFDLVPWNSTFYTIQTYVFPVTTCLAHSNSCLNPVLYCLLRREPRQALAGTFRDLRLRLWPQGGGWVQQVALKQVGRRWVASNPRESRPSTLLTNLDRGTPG

Ki [1] [nM] | EC50 [2] [nM] | EC50 [3] [nM] | Structure (SMILES)
45.7 | 6.17 | 6.92 | CC[C@H](C)[C@@H]1NC(=O)[C@H](CCC(=O)O)NC(=O)[C@H](CO)NC(=O)[C@H](CCCCN)NC(=O)[C@H](CO)NC(=O)[C@H](C)NC(=O)CNC(=O)[C@H](Cc2c[nH]c3ccccc23)NC(=O)[C@H](CCCCN)NC(=O)[C@@H](N)CSSC[C@@H](C(=O)NCC(=O)NCC(=O)N[C@@H](CO)C(=O)N[C@@H](CCCNC(=N)N)C(=O)N[C@@H](Cc2c[nH]c3ccccc23)C(=O)O)NC(=O)[C@H]([C@@H](C)O)NC(=O)[C@H](Cc2ccccc2)NC(=O)[C@H]([C@@H](C)CC)NC(=O)[C@H](C(C)C)NC(=O)[C@H](CCCNC(=N)N)NC(=O)[C@H]([C@@H](C)CC)NC(=O)[C@H](Cc2ccccc2)NC(=O)[C@H](CCC(=O)O)NC(=O)[C@H](CCCNC(=N)N)NC(=O)CNC(=O)[C@@H](NC(=O)[C@H](CC(C)C)NC(=O)[C@H](CCCNC(=N)N)NC(=O)[C@@H](NC(=O)CNC(=O)[C@H](Cc2ccc(O)cc2)NC(=O)[C@@H]2CCCN2C(=O)[C@H](C)NC(=O)[C@H](C)NC(=O)[C@H](CCCNC(=N)N)N[C@@H](Cc2c[nH]c3ccccc23)C(=O)O)C(C)C)CSSC[C@@H](C(=O)O)NC(=O)[C@H](CC(C)C)NC(=O)[C@H](CO)NC(=O)[C@H](CO)NC1=O
110 | 6.17 | 19.5 | CC[C@H](C)[C@@H]1NC(=O)[C@H](CCC(=O)O)NC(=O)[C@H](CO)NC(=O)[C@H](CCCCN)NC(=O)[C@H](CO)NC(=O)[C@H](C)NC(=O)CNC(=O)[C@H](Cc2c[nH]c3ccccc23)NC(=O)[C@H](CCCCN)NC(=O)[C@@H](N)CSSC[C@@H](C(=O)NCC(=O)NCC(=O)N[C@@H](CO)C(=O)N[C@@H](CCCNC(=N)N)C(=O)N[C@@H](Cc2c[nH]c3ccccc23)C(=O)O)NC(=O)[C@H]([C@@H](C)O)NC(=O)[C@H](Cc2ccccc2)NC(=O)[C@H]([C@@H](C)CC)NC(=O)[C@H](C(C)C)NC(=O)[C@H](CCCNC(=N)N)NC(=O)[C@H]([C@@H](C)CC)NC(=O)[C@H](Cc2ccccc2)NC(=O)[C@H](CCC(=O)O)NC(=O)[C@H](CCCNC(=N)N)NC(=O)CNC(=O)[C@@H](NC(=O)[C@H](CC(C)C)NC(=O)[C@H](CCCNC(=N)N)NC(=O)[C@@H](NC(=O)CNC(=O)[C@H](Cc2ccc(O)cc2)NC(=O)[C@@H]2CCCN2C(=O)[C@H](C)NC(=O)[C@H](C)NC(=O)[C@H](CCCNC(=N)N)N[C@H](COC(N)=O)Cc2c[nH]c3ccccc23)C(C)C)CSSC[C@@H](C(=O)O)NC(=O)[C@H](CC(C)C)NC(=O)[C@H](CO)NC(=O)[C@H](CO)NC1=O
331 | 13.2 | 282 | CC[C@H](C)[C@@H]1NC(=O)[C@H](CCC(=O)O)NC(=O)[C@H](CO)NC(=O)[C@H](CCCCN)NC(=O)[C@H](CO)NC(=O)[C@H](C)NC(=O)CNC(=O)[C@H](Cc2c[nH]c3ccccc23)NC(=O)[C@H](CCCCN)NC(=O)[C@@H](N)CSSC[C@@H](C(=O)NCC(=O)NCC(=O)N[C@@H](CO)C(=O)N[C@@H](CCCNC(=N)N)C(=O)N[C@@H](Cc2c[nH]c3ccccc23)C(=O)O)NC(=O)[C@H]([C@@H](C)O)NC(=O)[C@H](Cc2ccccc2)NC(=O)[C@H]([C@@H](C)CC)NC(=O)[C@H](C(C)C)NC(=O)[C@H](CCCNC(=N)N)NC(=O)[C@H]([C@@H](C)CC)NC(=O)[C@H](Cc2ccccc2)NC(=O)[C@H](CCC(=O)O)NC(=O)[C@H](CCCNC(=N)N)NC(=O)CNC(=O)[C@@H](NC(=O)[C@H](CC(C)C)NC(=O)[C@H](CCCNC(=N)N)NC(=O)[C@@H](NC(=O)CNC(=O)[C@H](Cc2ccc(O)cc2)NC(=O)[C@@H]2CCCN2C(=O)[C@H](C)NC(=O)[C@H](C)NC(=O)[C@H](CCCNC(=N)N)N[C@H](CO)Cc2c[nH]c3ccccc23)C(C)C)CSSC[C@@H](C(=O)O)NC(=O)[C@H](CC(C)C)NC(=O)[C@H](CO)NC(=O)[C@H](CO)NC1=O
186 | 4.37 | 7.08 | CC[C@H](C)[C@@H]1NC(=O)[C@H](CCC(=O)O)NC(=O)[C@H](CO)NC(=O)[C@H](CCCCN)NC(=O)[C@H](CO)NC(=O)[C@H](C)NC(=O)CNC(=O)[C@H](Cc2c[nH]c3ccccc23)NC(=O)[C@H](CCCCN)NC(=O)[C@@H](N)CSSC[C@@H](C(=O)NCC(=O)NCC(=O)N[C@@H](CO)C(=O)N[C@@H](CCCNC(=N)N)C(=O)N[C@@H](Cc2c[nH]c3ccccc23)C(=O)O)NC(=O)[C@H]([C@@H](C)O)NC(=O)[C@H](Cc2ccccc2)NC(=O)[C@H]([C@@H](C)CC)NC(=O)[C@H](C(C)C)NC(=O)[C@H](CCCNC(=N)N)NC(=O)[C@H]([C@@H](C)CC)NC(=O)[C@H](Cc2ccccc2)NC(=O)[C@H](CCC(=O)O)NC(=O)[C@H](CCCNC(=N)N)NC(=O)CNC(=O)[C@@H](NC(=O)[C@H](CC(C)C)NC(=O)[C@H](CCCNC(=N)N)NC(=O)[C@@H](NC(=O)CNC(=O)[C@H](Cc2ccc(O)cc2)NC(=O)[C@@H]2CCCN2C(=O)[C@H](C)NC(=O)[C@H](C)NC(=O)[C@H](CCCNC(=N)N)N[C@@H](Cc2c[nH]c3ccccc23)C(=O)OC[C@H](NC(C)=O)C(N)=O)C(C)C)CSSC[C@@H](C(=O)O)NC(=O)[C@H](CC(C)C)NC(=O)[C@H](CO)NC(=O)[C@H](CO)NC1=O
191 | 15.8 | 14.5 | CC[C@H](C)[C@@H]1NC(=O)[C@H](CCC(=O)O)NC(=O)[C@H](CO)NC(=O)[C@H](CCCCN)NC(=O)[C@H](CO)NC(=O)[C@H](C)NC(=O)CNC(=O)[C@H](Cc2c[nH]c3ccccc23)NC(=O)[C@H](CCCCN)NC(=O)[C@@H](N)CSSC[C@@H](C(=O)NCC(=O)NCC(=O)N[C@@H](CO)C(=O)N[C@@H](CCCNC(=N)N)C(=O)N[C@@H](Cc2c[nH]c3ccccc23)C(=O)O)NC(=O)[C@H]([C@@H](C)O)NC(=O)[C@H](Cc2ccccc2)NC(=O)[C@H]([C@@H](C)CC)NC(=O)[C@H](C(C)C)NC(=O)[C@H](CCCNC(=N)N)NC(=O)[C@H]([C@@H](C)CC)NC(=O)[C@H](Cc2ccccc2)NC(=O)[C@H](CCC(=O)O)NC(=O)[C@H](CCCNC(=N)N)NC(=O)CNC(=O)[C@@H](NC(=O)[C@H](CC(C)C)NC(=O)[C@H](CCCNC(=N)N)NC(=O)[C@@H](NC(=O)CNC(=O)[C@H](Cc2ccc(O)cc2)NC(=O)[C@@H]2CCCN2C(=O)[C@H](C)NC(=O)[C@H](C)NC(=O)[C@H](CCCNC(=N)N)N[C@@H](Cc2c[nH]c3ccccc23)C(N)=O)C(C)C)CSSC[C@@H](C(=O)O)NC(=O)[C@H](CC(C)C)NC(=O)[C@H](CO)NC(=O)[C@H](CO)NC1=O
